Laboratory results reported in ChEMBL document CHEMBL4425169 (ACS Med Chem Lett, 2016).
Activity calls are given as the source filed them. No cut-off for these calls is given here.

Columns and labels:
[1] = molecular target: T1, Sodium-dependent serotonin transporter (Homo sapiens, UniProt P31645); experiment: Inhibition of human SERT
Acetylcholinesterase = Acetylcholinesterase (Homo sapiens, UniProt P22303); experiment: Inhibition of ACES (unknown origin)
[2] = Volume of distribution at steady state in rat at 1 mg/kg, iv or 2 mg/kg, po; type: ADME, organism-based; conditions: in vivo, read-out: Vdss
Outline: (§1)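 Rats dosed once at 1 mg/kg IV and, separately, 2 mg/kg PO, with n = 3. Derived parameters were plasma clearance, Vdss, dose-normalized oral AUC (μM·h·kg/mg), half-life, and oral bioavailability (F%).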

[3] = Drug metabolism in monkey hepatocytes assessed as lactone hydrolysis at 1 uM measured at 120 mins; type: ADME, cell-based, Macaca mulatta, Hepatocyte; conditions: rhesus monkey, read-out: Drug metabolism
[4] = molecular target: Voltage-dependent L-type calcium channel subunit alpha-1C (Homo sapiens, UniProt Q13936); experiment: Inhibition of Cav1.2 (unknown origin)
Chain of Voltage-dependent L-type calcium channel subunit alpha-1C (Q13936 whole entry): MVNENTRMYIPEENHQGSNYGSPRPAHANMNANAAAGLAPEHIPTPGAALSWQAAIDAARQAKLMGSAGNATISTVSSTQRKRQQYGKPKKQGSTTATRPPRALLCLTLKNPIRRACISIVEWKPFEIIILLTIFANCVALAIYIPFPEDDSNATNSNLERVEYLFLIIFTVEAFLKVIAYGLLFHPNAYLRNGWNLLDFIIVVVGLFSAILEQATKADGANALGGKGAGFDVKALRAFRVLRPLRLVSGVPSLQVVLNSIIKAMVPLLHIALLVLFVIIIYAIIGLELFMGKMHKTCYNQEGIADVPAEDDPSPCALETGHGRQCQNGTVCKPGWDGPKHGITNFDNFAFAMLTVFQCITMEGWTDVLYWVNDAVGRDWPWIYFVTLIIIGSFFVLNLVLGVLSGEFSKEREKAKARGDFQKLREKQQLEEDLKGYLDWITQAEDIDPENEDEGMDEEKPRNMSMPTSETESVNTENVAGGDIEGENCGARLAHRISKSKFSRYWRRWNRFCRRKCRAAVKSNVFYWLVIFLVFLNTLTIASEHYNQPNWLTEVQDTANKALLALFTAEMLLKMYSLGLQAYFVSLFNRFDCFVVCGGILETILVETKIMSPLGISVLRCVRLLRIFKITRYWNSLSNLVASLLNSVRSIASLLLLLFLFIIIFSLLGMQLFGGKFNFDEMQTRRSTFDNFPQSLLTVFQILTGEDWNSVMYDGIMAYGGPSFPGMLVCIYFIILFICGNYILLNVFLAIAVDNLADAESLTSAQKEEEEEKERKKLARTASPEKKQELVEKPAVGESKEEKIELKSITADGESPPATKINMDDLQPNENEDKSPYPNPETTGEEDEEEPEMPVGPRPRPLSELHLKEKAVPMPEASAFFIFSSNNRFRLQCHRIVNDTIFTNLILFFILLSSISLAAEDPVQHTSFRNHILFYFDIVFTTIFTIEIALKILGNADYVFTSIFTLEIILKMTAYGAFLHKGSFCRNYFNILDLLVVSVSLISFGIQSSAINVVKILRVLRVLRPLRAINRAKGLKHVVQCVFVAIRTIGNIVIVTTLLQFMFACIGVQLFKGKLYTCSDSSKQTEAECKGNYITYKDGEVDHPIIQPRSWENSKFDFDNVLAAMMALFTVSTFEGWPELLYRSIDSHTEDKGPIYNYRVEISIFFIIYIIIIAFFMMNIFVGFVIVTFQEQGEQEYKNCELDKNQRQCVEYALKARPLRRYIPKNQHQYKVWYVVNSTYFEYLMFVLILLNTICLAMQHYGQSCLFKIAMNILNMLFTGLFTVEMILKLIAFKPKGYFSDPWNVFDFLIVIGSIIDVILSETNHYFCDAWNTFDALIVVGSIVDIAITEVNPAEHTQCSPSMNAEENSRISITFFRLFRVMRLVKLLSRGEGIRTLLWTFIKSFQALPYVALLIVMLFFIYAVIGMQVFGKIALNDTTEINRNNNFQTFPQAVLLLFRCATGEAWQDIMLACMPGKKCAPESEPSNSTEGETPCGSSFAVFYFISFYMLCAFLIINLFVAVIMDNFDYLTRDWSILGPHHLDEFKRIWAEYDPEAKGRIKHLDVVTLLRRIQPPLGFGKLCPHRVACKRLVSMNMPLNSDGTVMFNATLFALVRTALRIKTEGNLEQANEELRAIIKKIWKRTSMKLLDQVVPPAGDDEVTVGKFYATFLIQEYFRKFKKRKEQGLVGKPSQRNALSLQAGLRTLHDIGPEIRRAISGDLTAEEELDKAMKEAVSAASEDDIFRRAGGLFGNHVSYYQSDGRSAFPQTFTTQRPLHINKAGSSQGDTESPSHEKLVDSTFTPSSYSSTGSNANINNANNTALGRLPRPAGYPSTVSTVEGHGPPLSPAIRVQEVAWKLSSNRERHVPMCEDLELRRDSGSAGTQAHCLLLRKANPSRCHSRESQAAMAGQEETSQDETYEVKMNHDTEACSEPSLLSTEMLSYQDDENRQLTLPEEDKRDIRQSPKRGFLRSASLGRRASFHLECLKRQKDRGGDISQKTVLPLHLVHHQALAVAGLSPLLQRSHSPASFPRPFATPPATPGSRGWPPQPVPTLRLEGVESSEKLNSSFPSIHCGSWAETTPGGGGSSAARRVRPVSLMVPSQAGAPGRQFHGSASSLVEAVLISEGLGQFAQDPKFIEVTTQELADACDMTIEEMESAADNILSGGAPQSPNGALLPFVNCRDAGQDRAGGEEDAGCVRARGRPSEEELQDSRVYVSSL

Rattus norvegicus [5] = experiment: Kaliuretic activity in Sprague-Dawley rat at 10 mg/kg via oral gavage administered 30 mins prior to void induction by loading saline measured upto 4 hrs relative to vehicle treated control; type: functional
Outline: (§2)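 Acute rat diuresis model in male-unspecified Sprague-Dawley rats, single oral dose, urine collected over 4 h. Urine volume, sodium excretion and potassium excretion expressed as fold increase over vehicle-treated controls; n = 5 per group; significance tested against vehicle.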

[6] = Cardiotoxicity in vagotomized cardiovascular dog model assessed as effect on QRS complex at plasma concentration <= 11.6 uM at 1 to 7 mg/kg, iv administered during three sequential 30 min periods; type: toxicity, organism-based, Canis lupus familiaris; conditions: in vivo, 0.5 h
Outline: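 Anesthetized, vagotomized dogs received IV infusions over sequential periods at 1, 2 and 7 mg/kg (10 mg/kg cumulative). Heart rate, mean arterial pressure and ECG intervals (PR, QRS, QT/QTc) were recorded predose and during each infusion period. Plasma concentrations were measured.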

[7] = Clearance in rhesus monkey at 1 mg/kg, iv or 2 mg/kg, po; type: ADME, organism-based, Macaca mulatta; conditions: in vivo
[8] = Clearance in rat at 1 mg/kg, iv or 2 mg/kg, po; type: ADME, organism-based; conditions: in vivo; outline: as §1
Rattus norvegicus [9] = experiment: Kaliuretic activity in Sprague-Dawley rat at 1 mg/kg via oral gavage administered 30 mins prior to void induction by loading saline measured upto 4 hrs relative to vehicle treated control; type: functional; outline: as §2
[10] = molecular target: T1, Sodium-dependent serotonin transporter; experiment: Inhibition of [3H]-serotonin uptake at human SERT transfected in HEK293 cells; type: cell-based
Rattus norvegicus [11] = experiment: Natriuretic activity in Sprague-Dawley rat at 1 mg/kg via oral gavage administered 30 mins prior to void induction by loading saline measured upto 4 hrs relative to vehicle treated control; type: functional; outline: as §2
[12] = molecular target: T2, Inward rectifier potassium channel 2 (Homo sapiens, UniProt P63252); experiment: Inhibition of Kir2.1 (unknown origin) upto 30 uM
T2 sequence (P63252 whole entry): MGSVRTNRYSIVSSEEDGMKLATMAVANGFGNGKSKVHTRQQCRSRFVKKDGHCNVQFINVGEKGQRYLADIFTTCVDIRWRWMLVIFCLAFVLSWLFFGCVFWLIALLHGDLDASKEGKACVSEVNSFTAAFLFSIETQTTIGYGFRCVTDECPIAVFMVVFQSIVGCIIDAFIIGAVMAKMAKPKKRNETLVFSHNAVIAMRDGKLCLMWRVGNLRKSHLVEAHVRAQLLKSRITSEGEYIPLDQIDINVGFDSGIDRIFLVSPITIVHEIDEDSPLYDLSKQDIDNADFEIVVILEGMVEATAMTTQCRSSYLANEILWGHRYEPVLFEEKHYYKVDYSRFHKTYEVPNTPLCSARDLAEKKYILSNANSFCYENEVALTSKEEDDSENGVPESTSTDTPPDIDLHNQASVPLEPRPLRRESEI

[13] = Drug metabolism in rat hepatocytes assessed as glucuronidation at 1 uM measured at 120 mins; type: ADME, cell-based, Hepatocyte; conditions: read-out: Drug metabolism
Rattus norvegicus [14] = experiment: Natriuretic activity in Sprague-Dawley rat at 10 mg/kg via oral gavage administered 30 mins prior to void induction by loading saline measured upto 4 hrs relative to vehicle treated control; type: functional
Outline: (§3)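 Acute 4 h study in Sprague-Dawley rats after oral dosing, n = 5 per group. Urine volume and sodium and potassium excretion were expressed as fold increase over vehicle-treated animals. Significance was tested versus vehicle (p < 0.05 or p < 0.01).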

[15] = Drug metabolism in human hepatocytes assessed as oxidation at 1 uM measured at 120 mins; type: ADME, cell-based, Hepatocyte; conditions: read-out: Drug metabolism
Rattus norvegicus [16] = experiment: Diuretic activity in Sprague-Dawley rat at 3 mg/kg via oral gavage administered 30 mins prior to void induction by loading saline measured upto 4 hrs relative to vehicle treated control; type: functional; outline: as §3
[17] = Drug metabolism in monkey hepatocytes assessed as oxidation at 1 uM measured at 120 mins; type: ADME, cell-based, Macaca mulatta, Hepatocyte; conditions: rhesus monkey, 2 h
Rattus norvegicus [18] = experiment: Kaliuretic activity in Sprague-Dawley rat at 3 mg/kg via oral gavage administered 30 mins prior to void induction by loading saline measured upto 4 hrs relative to vehicle treated control; type: functional; outline: as §2
[19] = molecular target: Voltage-gated inwardly rectifying potassium channel KCNH2 (Homo sapiens, UniProt Q12809); experiment: Displacement of [35S]MK-499 from human ERG
Chain of Voltage-gated inwardly rectifying potassium channel KCNH2 (Q12809 whole entry): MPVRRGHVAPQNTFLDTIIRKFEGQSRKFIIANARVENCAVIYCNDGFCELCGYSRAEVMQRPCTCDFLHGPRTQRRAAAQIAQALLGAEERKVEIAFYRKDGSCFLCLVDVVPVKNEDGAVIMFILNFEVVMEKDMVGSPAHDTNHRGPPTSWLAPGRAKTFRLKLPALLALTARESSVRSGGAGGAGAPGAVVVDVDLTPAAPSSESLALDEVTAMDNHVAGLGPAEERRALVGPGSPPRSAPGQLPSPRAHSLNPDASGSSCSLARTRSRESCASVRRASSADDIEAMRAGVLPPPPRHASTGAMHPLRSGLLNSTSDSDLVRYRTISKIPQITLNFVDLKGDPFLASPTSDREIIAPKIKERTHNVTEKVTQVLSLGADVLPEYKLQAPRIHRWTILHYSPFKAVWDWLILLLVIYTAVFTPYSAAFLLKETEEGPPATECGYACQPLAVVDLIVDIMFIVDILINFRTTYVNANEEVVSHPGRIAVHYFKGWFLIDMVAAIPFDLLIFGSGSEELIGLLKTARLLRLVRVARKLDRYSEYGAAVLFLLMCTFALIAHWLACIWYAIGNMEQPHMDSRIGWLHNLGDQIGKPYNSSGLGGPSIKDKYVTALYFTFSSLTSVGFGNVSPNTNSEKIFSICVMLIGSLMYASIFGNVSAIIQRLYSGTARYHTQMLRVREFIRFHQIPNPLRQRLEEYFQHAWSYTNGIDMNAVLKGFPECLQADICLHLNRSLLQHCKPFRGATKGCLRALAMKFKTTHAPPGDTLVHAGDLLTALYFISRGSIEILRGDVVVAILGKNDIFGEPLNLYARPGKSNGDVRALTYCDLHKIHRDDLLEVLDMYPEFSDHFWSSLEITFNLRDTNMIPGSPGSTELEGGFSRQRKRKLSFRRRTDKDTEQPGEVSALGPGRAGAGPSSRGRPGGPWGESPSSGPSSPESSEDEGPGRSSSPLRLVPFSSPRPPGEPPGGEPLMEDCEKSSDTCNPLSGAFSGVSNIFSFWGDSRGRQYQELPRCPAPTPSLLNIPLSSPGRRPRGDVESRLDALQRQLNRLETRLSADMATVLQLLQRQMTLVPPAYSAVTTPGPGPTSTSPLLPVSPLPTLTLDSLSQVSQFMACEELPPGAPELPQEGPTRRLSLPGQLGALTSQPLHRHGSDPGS

Rattus norvegicus [20] = experiment: Diuretic activity in Sprague-Dawley rat at 0.3 mg/kg via oral gavage administered 30 mins prior to void induction by loading saline measured upto 4 hrs relative to vehicle treated control; type: functional; outline: as §2
[21] = Oral bioavailability in rat at 2 mg/kg; type: ADME, organism-based; conditions: in vivo; outline: as §1
Rattus norvegicus [22] = experiment: Kaliuretic activity in Sprague-Dawley rat at 0.3 mg/kg via oral gavage administered 30 mins prior to void induction by loading saline measured upto 4 hrs relative to vehicle treated control; type: functional; outline: as §2
[23] = Half life in human; type: ADME
Cytochrome P450 2C9 = Cytochrome P450 2C9 (Homo sapiens, UniProt P11712); experiment: Reversible inhibition of human CYP2C9; type: ADME
Chain of Cytochrome P450 2C9 (P11712 whole entry): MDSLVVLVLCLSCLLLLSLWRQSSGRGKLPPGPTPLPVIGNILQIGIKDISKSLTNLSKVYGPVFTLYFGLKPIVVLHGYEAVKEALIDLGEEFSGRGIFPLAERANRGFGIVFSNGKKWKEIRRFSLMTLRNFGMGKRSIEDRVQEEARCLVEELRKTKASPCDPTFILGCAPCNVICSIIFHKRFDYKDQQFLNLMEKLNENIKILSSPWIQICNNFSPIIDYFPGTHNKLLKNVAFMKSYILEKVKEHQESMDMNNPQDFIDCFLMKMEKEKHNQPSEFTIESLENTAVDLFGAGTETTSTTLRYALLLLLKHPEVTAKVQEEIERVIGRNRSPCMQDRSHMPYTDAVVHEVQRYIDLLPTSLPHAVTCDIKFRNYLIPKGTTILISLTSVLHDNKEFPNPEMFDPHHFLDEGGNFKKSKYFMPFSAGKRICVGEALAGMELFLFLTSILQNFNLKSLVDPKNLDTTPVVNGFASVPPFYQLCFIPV

[24] = molecular target: T3, ATP-sensitive inward rectifier potassium channel 10 (Homo sapiens) (UniProt P78508); experiment: Inhibition of Kir4.1 (unknown origin) upto 30 uM
T3 sequence (whole entry): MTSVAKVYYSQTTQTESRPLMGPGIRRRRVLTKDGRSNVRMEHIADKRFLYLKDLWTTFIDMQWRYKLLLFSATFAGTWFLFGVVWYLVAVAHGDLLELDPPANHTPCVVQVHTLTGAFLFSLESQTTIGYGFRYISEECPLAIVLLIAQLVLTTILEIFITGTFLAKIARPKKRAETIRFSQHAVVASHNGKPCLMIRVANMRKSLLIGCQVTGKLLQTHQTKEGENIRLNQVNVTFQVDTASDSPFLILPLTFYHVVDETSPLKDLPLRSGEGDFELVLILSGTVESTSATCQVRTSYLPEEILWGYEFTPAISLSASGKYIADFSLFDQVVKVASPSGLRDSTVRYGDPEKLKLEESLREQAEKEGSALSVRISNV

T1 sequence (P31645 whole entry): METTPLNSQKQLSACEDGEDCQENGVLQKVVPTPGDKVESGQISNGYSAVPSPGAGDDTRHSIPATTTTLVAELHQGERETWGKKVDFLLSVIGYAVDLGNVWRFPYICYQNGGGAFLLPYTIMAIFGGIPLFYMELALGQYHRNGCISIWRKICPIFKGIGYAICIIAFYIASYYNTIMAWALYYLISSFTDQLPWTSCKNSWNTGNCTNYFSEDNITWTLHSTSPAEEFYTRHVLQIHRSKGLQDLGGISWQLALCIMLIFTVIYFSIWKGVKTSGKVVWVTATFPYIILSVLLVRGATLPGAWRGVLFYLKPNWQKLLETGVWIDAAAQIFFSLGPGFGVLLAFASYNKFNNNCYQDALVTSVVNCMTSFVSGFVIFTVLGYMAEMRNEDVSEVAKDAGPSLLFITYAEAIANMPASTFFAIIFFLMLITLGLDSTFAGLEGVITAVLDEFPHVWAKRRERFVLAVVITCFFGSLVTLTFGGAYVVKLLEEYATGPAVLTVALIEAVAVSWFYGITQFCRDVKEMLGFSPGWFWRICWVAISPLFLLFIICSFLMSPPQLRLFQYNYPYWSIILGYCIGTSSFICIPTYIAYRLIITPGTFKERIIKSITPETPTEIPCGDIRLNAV
Chain of Acetylcholinesterase (P22303 whole entry): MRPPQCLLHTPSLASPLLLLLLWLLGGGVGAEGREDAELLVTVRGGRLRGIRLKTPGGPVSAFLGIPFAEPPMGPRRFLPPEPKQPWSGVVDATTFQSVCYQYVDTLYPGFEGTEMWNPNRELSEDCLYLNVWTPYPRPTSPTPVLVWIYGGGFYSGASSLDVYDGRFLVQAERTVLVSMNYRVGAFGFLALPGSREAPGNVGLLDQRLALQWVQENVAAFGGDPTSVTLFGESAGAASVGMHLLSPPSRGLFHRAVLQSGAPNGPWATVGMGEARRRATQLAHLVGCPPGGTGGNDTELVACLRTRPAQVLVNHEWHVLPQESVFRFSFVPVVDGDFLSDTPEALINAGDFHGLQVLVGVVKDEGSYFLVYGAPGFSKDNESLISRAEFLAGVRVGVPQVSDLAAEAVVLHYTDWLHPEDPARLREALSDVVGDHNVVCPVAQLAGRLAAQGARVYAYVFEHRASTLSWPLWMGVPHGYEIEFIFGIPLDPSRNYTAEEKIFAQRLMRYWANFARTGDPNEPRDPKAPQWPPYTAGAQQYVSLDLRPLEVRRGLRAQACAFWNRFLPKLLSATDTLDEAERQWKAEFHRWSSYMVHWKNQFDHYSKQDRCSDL

Cc1c([C@@H](O)CN2CCN(C[C@H](O)c3ccc4c(c3C)COC4=O)CC2)ccc2c1COC2=O [MK-7145]
IC50 [1]: 0.12 µM
IC50 (Acetylcholinesterase): 9.94 µM
Vd [2]: 3.8 L/kg
metabolised at 2 h, 1 µM [3]: < 1%
IC50 [4]: > 30 µM
fold change (FC) (Rattus norvegicus [5]): 1.7
Activity [6]: Non-Toxic
clearance [7]: 29 mL/min/kg
clearance [8]: 56 mL/min/kg
fold change (FC) (Rattus norvegicus [9]): 1.8
IC50 [10]: 2.4 µM
fold change (FC) (Rattus norvegicus [11]): 8.6
inhibition (INH) [12]: Not Active
metabolised at 2 h, 1 µM [13]: < 1%
fold change (FC) (Rattus norvegicus [14]): 8.5
metabolised at 2 h, 1 µM [15]: 15 to 37%
fold change (FC) (Rattus norvegicus [16]): 9
Drug metabolism [17]: 15 to 37%
fold change (FC) (Rattus norvegicus [18]): 1.4
IC50 [19]: 23 µM
fold change (FC) (Rattus norvegicus [20]): 6.4
bioavailability [21]: 21%
fold change (FC) (Rattus norvegicus [22]): 2.1
half-life [23]: 5 h
IC50 (Cytochrome P450 2C9): > 50 µM
inhibition [24]: inactive
